According to ChEMBL document CHEMBL1124083, “Synthesis and biological properties of actinomycin D chromophoric analogues substituted at carbon 7 with aziridine and cyclopropyl functions” (J Med Chem, 1988):
Values after ≈ are worked out from the molar mass of the structure shown. *1 amine or outer side, *2 acyl side, *3 side chain or, on linkers, in order; H or OH if unused. Where a SMILES comes first, the peptide text is derived from it. Bridges are numbered along the chain shown (N, C = ends). Roman numbers before positions name the chains, in order. [ ]: non-standard residue; d: D form. Actinocin(9to1) = Cc1c2oc3c(C)ccc(C(=O)[*:1])c3nc-2c(C(=O)[*:2])c(N)c1=O; NMeV = CN[C@H](C(=O)O)C(C)C; Sar = CNCC(=O)O

Tests used:
B16 = test: In vitro antitumor activity against murine melanoma cells (B16 melanoma cells); type: functional; conditions: Mus musculus, read-out: ID50 (the source's name)
Outline: (§1)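 Cells grown in suspension culture and exposed to compound for 48 h. Compounds dissolved in Me₂SO-saline, with less than 1% Me₂SO in the final growth medium. ID50 is the concentration in ng/mL giving 50% growth inhibition. Values are the mean of three experiments; SD ranged from 8% to 10% of the mean.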

[1] = The delta Tm value is a measure of a stabilization of the DNA helical structure as consequence of compound binding; type: ADME
Outline: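 Calf-thymus DNA at 5.0 × 10⁻⁵ M with drug at 2.5 × 10⁻⁵ M in 0.01 M phosphate buffer (pH 7) containing 10⁻⁵ M EDTA. Thermal denaturation curves were recorded. ΔTm is the Tm of the DNA–drug complex minus the Tm of DNA alone.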

CCRF-CEM = test: In vitro antitumor activity against human leukemic lymphoblastic cells (CCRF-CEM); type: functional; conditions: read-out: ID50 (the source's name); outline: as §1

SMILES | IC50 (B16) [µg/mL] | Delta Tm [1] [C] | IC50 (CCRF-CEM) [µg/mL]
Cc1c2oc3c(C)c(OCC4CN4)cc(C(=O)N[C@@H]4C(=O)N[C@H](C(C)C)C(=O)N5CCC[C@H]5C(=O)N(C)CC(=O)N(C)[C@@H](C(C)C)C(=O)O[C@@H]4C)c3nc-2c(C(=O)N[C@@H]2C(=O)N[C@H](C(C)C)C(=O)N3CCC[C@H]3C(=O)N(C)CC(=O)N(C)[C@@H](C(C)C)C(=O)O[C@@H]2C)c(N)c1=O (some centres not stated) | 0.11 (≈ 0.0829 µM) | 2.8 | 0.076 (≈ 0.0573 µM)
Cc1c2oc3c(C)c(OCCN4CC4)cc(C(=O)N[C@@H]4C(=O)N[C@H](C(C)C)C(=O)N5CCC[C@H]5C(=O)N(C)CC(=O)N(C)[C@@H](C(C)C)C(=O)O[C@@H]4C)c3nc-2c(C(=O)N[C@@H]2C(=O)N[C@H](C(C)C)C(=O)N3CCC[C@H]3C(=O)N(C)CC(=O)N(C)[C@@H](C(C)C)C(=O)O[C@@H]2C)c(N)c1=O | 0.14 (≈ 0.104 µM) | 1.8 | 0.3 (≈ 0.224 µM)

Results, then the molecule that gave them:

IC50 (B16) [µg/mL] | Delta Tm [1] [C] | IC50 (CCRF-CEM) [µg/mL] | SMILES
0.055 (≈ 0.0414 µM) | 4.8 | 0.06 (≈ 0.0452 µM) | Cc1c2oc3c(C)c(OCC(C)N)cc(C(=O)N[C@@H]4C(=O)N[C@H](C(C)C)C(=O)N5CCC[C@H]5C(=O)N(C)CC(=O)N(C)[C@@H](C(C)C)C(=O)O[C@@H]4C)c3nc-2c(C(=O)N[C@@H]2C(=O)N[C@H](C(C)C)C(=O)N3CCC[C@H]3C(=O)N(C)CC(=O)N(C)[C@@H](C(C)C)C(=O)O[C@@H]2C)c(N)c1=O (some centres not stated)
0.038 (≈ 0.0287 µM) | -0.6 | 0.055 (≈ 0.0415 µM) | Cc1c2oc3c(C)c(OCC4CC4)cc(C(=O)N[C@@H]4C(=O)N[C@H](C(C)C)C(=O)N5CCC[C@H]5C(=O)N(C)CC(=O)N(C)[C@@H](C(C)C)C(=O)O[C@@H]4C)c3nc-2c(C(=O)N[C@@H]2C(=O)N[C@H](C(C)C)C(=O)N3CCC[C@H]3C(=O)N(C)CC(=O)N(C)[C@@H](C(C)C)C(=O)O[C@@H]2C)c(N)c1=O
0.0033 (≈ 0.00263 µM) | 8 | 0.013 (≈ 0.0104 µM) | Cc1c2oc3c(C)ccc(C(=O)N[C@@H]4C(=O)N[C@H](C(C)C)C(=O)N5CCC[C@H]5C(=O)N(C)CC(=O)N(C)[C@@H](C(C)C)C(=O)O[C@@H]4C)c3nc-2c(C(=O)N[C@@H]2C(=O)N[C@H](C(C)C)C(=O)N3CCC[C@H]3C(=O)N(C)CC(=O)N(C)[C@@H](C(C)C)C(=O)O[C@@H]2C)c(N)c1=O [DACTINOMYCIN] (I: T[dV]P[Sar][NMeV] / II: T[dV]P[Sar][NMeV]; ester I:1-I:C, II:1-II:C; linker I:N-II:N via Actinocin(9to1))
– | 1.9 | 0.5 (≈ 0.368 µM) | Cc1c2oc3c(C)c(OCCNCCO)cc(C(=O)N[C@@H]4C(=O)N[C@H](C(C)C)C(=O)N5CCC[C@H]5C(=O)N(C)CC(=O)N(C)[C@@H](C(C)C)C(=O)O[C@@H]4C)c3nc-2c(C(=O)N[C@@H]2C(=O)N[C@H](C(C)C)C(=O)N3CCC[C@H]3C(=O)N(C)CC(=O)N(C)[C@@H](C(C)C)C(=O)O[C@@H]2C)c(N)c1=O
